Source: ChEMBL document CHEMBL1772996, “Bioactive constituents from the roots of Panax japonicus var. major and development of a LC-MS/MS method for distinguishing between natural and artifactual compounds” (J Nat Prod, 2011)
The source made the active and inactive calls. The calls are words filed in the database; no cut-off is given here.

Experiments:
[1] = system: Neutrophil; test: Inhibition of fMLP/CB-activated human neutrophil degranulation assessed as inhibition of elastase release using MeO-Suc-Ala-Ala-Pro-Val-p-nitroanilide as a substrate after 5 mins; assay type: functional, cell-based
In short: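 Neutrophils from dextran sedimentation, Ficoll Hypaque centrifugation and hypotonic erythrocyte lysis (>98% viable by trypan blue), held in Ca2+-free HBSS pH 7.4 at 4 °C; 5×10^5/mL cells with 100 μM substrate equilibrated 37 °C 2 min, compound 5 min, then 100 nM FMLP plus 0.5 μg/mL CB; A405 monitored continuously; expressed as % of initial rate in drug-free activated control; mean ± S.E.M., n = 3–4; top concentration 30 μM.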

[2] = system: KB; test: Cytotoxicity against human KB cells assessed as growth inhibition after 3 days by sulforhodamine B assay; assay type: functional
[3] = system: DU-145; test: Cytotoxicity against human DU145 cells assessed as growth inhibition after 3 days by sulforhodamine B assay; assay type: functional
[4] = system: A549; test: Cytotoxicity against human A549 cells assessed as growth inhibition after 3 days by sulforhodamine B assay; assay type: functional, cell-based
[5] = system: HCT-8; test: Cytotoxicity against human HCT8 cells assessed as growth inhibition after 3 days by sulforhodamine B assay; assay type: functional, cell-based
[6] = system: Neutrophil; test: Inhibition of superoxide anion generation in human neutrophils in response to fMLP/CB
[7] = system: Neutrophil; test: Inhibition of fMLP/CB-stimulated superoxide anion generation in human neutrophils; assay type: functional, cell-based
In short: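 Isolated human neutrophils (dextran sedimentation, Ficoll Hypaque, hypotonic lysis; >98% viable) with 0.5 mg/mL ferricytochrome c and 1 mM Ca2+, 37 °C 2 min, compound 5 min; CB 1 μg/mL 3 min, then 100 nM FMLP 10 min; SOD-inhibitable cytochrome c reduction followed continuously at 550 nm with stirring; mean ± S.E.M., n = 3–4; top concentration 30 μM.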

[8] = Inhibition of yeast alpha-glucosidase assessed as p-nitrophenol release after 20 mins by microplate spectrophotometer; design: species or system Saccharomyces cerevisiae

Row | SMILES | IC50 [1] [µM] | IC50 [6] [µM] | IC50 [7] [µM] | IC50 [8] [µM] | growth inhibition (GI) [2] | growth inhibition (GI) [3] | growth inhibition (GI) [4] | growth inhibition (GI) [5]
1 | COC(=O)[C@H]1O[C@@H](O[C@H]2CC[C@]3(C)[C@H]4CC=C5[C@@H]6CC(C)(C)CC[C@]6(C(=O)O[C@@H]6O[C@H](CO)[C@@H](O)[C@H](O)[C@H]6O)CC[C@@]5(C)[C@]4(C)CC[C@H]3C2(C)C)[C@H](O)[C@@H](O)[C@@H]1O | 1.97 | 13.6 | – | – | inactive | inactive | inactive | inactive
2 | CC1(C)CC[C@]2(C(=O)O[C@@H]3O[C@H](CO)[C@@H](O)[C@H](O)[C@H]3O)CC[C@]3(C)C(=CC[C@@H]4[C@@]5(C)CC[C@H](O[C@@H]6O[C@H](C(=O)O[C@@H]7O[C@H](CO)[C@@H](O)[C@H](O)[C@H]7O)[C@@H](O[C@@H]7O[C@@H](CO)[C@H](O)[C@H]7O)[C@H](O)[C@H]6O)C(C)(C)[C@@H]5CC[C@]43C)[C@@H]2C1 | 1.87 | – | 1.56 | – | inactive | inactive | inactive | inactive
3 | CCCCOC(=O)[C@H]1O[C@@H](O[C@H]2CC[C@]3(C)[C@H]4CC=C5[C@@H]6CC(C)(C)CC[C@]6(C(=O)O[C@@H]6O[C@H](CO)[C@@H](O)[C@H](O)[C@H]6O)CC[C@@]5(C)[C@]4(C)CC[C@H]3C2(C)C)[C@H](O)[C@@H](O)[C@@H]1O | 7.28 | – | 3.73 | – | inactive | inactive | inactive | inactive
4 | C[C@H]1O[C@H](O[C@H]2[C@H](O)[C@@H](O)[C@@H](O[C@H]3[C@H](O)[C@@H](O)C(O)O[C@@H]3CO)O[C@@H]2CO)[C@H](O)[C@@H](O)[C@@H]1N[C@H]1C=C(CO)[C@@H](O)[C@H](O)[C@H]1O (some centres undefined) [ACARBOSE] | – | – | – | 678 | – | – | – | –
5 | CC1(C)CC[C@]2(C(=O)O[C@@H]3O[C@H](CO)[C@@H](O)[C@H](O)[C@H]3O)CC[C@]3(C)C(=CC[C@@H]4[C@@]5(C)CC[C@H](O[C@@H]6O[C@H](C(=O)O)[C@@H](O)[C@H](O)[C@H]6O)C(C)(C)[C@@H]5CC[C@]43C)[C@@H]2C1 [CHIKUSETSUSAPONIN IVA] | 4.76 | – | 2.88 | – | inactive | inactive | inactive | inactive

Now from value to compound, other results behind:

Row | IC50 [1] [µM] | IC50 [6] [µM] | IC50 [7] [µM] | IC50 [8] [µM] | SMILES | growth inhibition (GI) [2] | growth inhibition (GI) [3] | growth inhibition (GI) [4] | growth inhibition (GI) [5]
6 | 0.75 | – | 1.37 | – | CC1(C)CC[C@]2(C(=O)O)CC[C@]3(C)C(=CC[C@@H]4[C@@]5(C)CC[C@H](O)C(C)(C)[C@@H]5CC[C@]43C)[C@@H]2C1 [OLEANOLIC_ACID] | inactive | inactive | inactive | inactive
7 | 7.75 | – | 5.26 | – | COC(=O)[C@H]1O[C@@H](O[C@H]2CC[C@]3(C)[C@H]4CC=C5[C@@H]6CC(C)(C)CC[C@]6(C(=O)O[C@@H]6O[C@H](CO)[C@@H](O)[C@H](O)[C@H]6O)CC[C@@]5(C)[C@]4(C)CC[C@H]3C2(C)C)[C@H](O[C@H]2OC[C@@H](O)[C@H](O)[C@H]2O)[C@@H](O)[C@@H]1O [PSEUDOGINSENOSIDE RT1 METHYL ESTER] | inactive | inactive | inactive | inactive
8 | 44.5 | – | 19.4 | – | CC1(C)CC[C@]2(C(=O)O[C@@H]3O[C@H](CO)[C@@H](O)[C@H](O)[C@H]3O)CC[C@]3(C)C(=CC[C@@H]4[C@@]5(C)CC[C@H](O[C@@H]6O[C@H](C(=O)O)[C@@H](O)[C@H](O)[C@H]6O[C@H]6OC[C@@H](O)[C@H](O)[C@H]6O)C(C)(C)[C@@H]5CC[C@]43C)[C@@H]2C1 [PSEUDOGINSENOSIDE RT1] | inactive | inactive | inactive | inactive
9 | 1.36 | – | 2.24 | – | CCCCOC(=O)[C@H]1O[C@@H](O[C@H]2CC[C@]3(C)[C@H]4CC=C5[C@@H]6CC(C)(C)CC[C@]6(C(=O)O[C@@H]6O[C@H](CO)[C@@H](O)[C@H](O)[C@H]6O)CC[C@@]5(C)[C@]4(C)CC[C@H]3C2(C)C)[C@H](O)[C@@H](O)[C@@H]1O[C@@H]1O[C@@H](CO)[C@H](O)[C@H]1O [TAIBAIENOSIDE I] | inactive | inactive | inactive | inactive
